Results on 55 molecules are retold here after ChEMBL document CHEMBL1134668, “Hydrazinonaphthalene and azonaphthalene thrombopoietin mimics are nonpeptidyl promoters of megakaryocytopoiesis” (J Med Chem, 2001).

For experiment [1], the target named is T1, Thrombopoietin receptor (Homo sapiens) (UniProt P40238).
T1 sequence (whole entry): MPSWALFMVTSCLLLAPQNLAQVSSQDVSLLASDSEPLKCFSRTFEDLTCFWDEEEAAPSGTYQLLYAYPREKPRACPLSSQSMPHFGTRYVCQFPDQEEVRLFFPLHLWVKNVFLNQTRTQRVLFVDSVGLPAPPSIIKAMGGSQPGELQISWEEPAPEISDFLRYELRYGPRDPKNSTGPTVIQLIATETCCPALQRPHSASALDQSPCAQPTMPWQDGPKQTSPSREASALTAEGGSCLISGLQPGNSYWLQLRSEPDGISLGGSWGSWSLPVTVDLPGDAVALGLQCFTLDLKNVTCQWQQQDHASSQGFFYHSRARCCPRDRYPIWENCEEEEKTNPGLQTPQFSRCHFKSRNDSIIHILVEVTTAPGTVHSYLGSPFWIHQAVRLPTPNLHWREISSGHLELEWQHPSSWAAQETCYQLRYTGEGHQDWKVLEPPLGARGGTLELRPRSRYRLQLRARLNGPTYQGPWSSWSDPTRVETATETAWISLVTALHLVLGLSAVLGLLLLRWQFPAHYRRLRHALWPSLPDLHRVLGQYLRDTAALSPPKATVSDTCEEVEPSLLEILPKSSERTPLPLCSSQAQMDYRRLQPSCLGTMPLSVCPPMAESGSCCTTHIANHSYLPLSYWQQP
The experiment can be described thus: Thrombopoietin luciferase activity in BAF-3 cells. The following applies: BaF3. The class given is cell-based.

Experiment [2] addresses T2, Thrombopoietin receptor (Homo sapiens, UniProt P40238).
T2 sequence (P40238 whole entry): T1 sequence (whole entry)
Put plainly: Effective concentration for thrombopoietin luciferase activity was determined in BAF-3 cells. The class given is cell-based, BaF3.

The nature of experiment [3]: Compound tested for UT7/TPO cell proliferation activity (%TPO) using proliferation assay. The class given is functional, Homo sapiens. Summed up:
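UT7/TPO cells kept in IMDM/10% FBS/glutamine plus rhTPO, starved overnight without TPO. Cells (0.2 × 10^6/mL) in starving medium incubated with compounds (0.32% DMSO final) or rhTPO, 37 °C, 5% CO2, 72 h. Pellet DNA content read by BrdU kit. Mean value over control as % of maximal-TPO response, duplicates, plotted vs concentration for EC50.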

As usually defined, the EC50 is the midpoint of the concentration-response curve. Molecule `O=S(=O)(O)c1cc(O)c(/N=N/c2c(O)cc(O)c3ccccc23)c2ccccc12` had an Efficacy in experiment [1] of 16%. In experiment [2], this molecule yielded an EC50 of 5000 nM. The molecule `Cc1[nH]n(-c2ccccc2[N+](=O)[O-])c(=O)c1/N=N/c1c(O)cc(S(=O)(=O)O)c2ccccc12` displayed an Efficacy in experiment [1] of 19%. Further, the EC50 in experiment [2] came out at 8000 nM. `Cc1n[nH]c(O)c1/N=N/c1c(O)cc(S(=O)(=O)O)c2ccccc12` showed an Efficacy in experiment [1] of less than 5%. For the molecule `Cc1[nH]n(-c2ccc(F)cc2)c(=O)c1/N=N/c1c(O)cc(S(=O)(=O)O)c2ccccc12`, the Efficacy in experiment [1] is 39%. In experiment [2], the EC50 worked out at 500 nM. As for `Cc1cccc(-n2[nH]c(C)c(/N=N/c3c(O)cc(S(=O)(=O)O)c4ccccc34)c2=O)c1`, the Efficacy in experiment [1] came to 34%. The molecule further came in with a 50% effective concentration (EC50) in experiment [2] of 700 nM. With `O=S(=O)(O)c1cc(O)c(/N=N/c2ccc3ccccc3c2O)c2ccccc12`, the Efficacy in experiment [1] was determined as 87%. In experiment [2], the EC50 came to 70 nM. Turning to `Cc1[nH]n(-c2ccc(C(=O)O)cc2)c(=O)c1/N=N/c1c(O)cc(S(=O)(=O)O)c2ccccc12`, in experiment [1], the Efficacy was less than 5%. `O=S(=O)(O)c1cc(O)c(/N=N/c2c(O)ccc3cc(O)ccc23)c2ccccc12` yielded an Efficacy in experiment [1] of 16%. Further, the EC50 in experiment [2] stood at 2000 nM. `CC(C)(C)c1ccc(-n2[nH]c(C(=O)O)c(/N=N/c3c(O)cc(S(=O)(=O)O)c4ccccc34)c2=O)cc1` had an Efficacy in experiment [1] of less than 5%. With `Cc1[nH]n(-c2ccc(C(F)(F)F)cc2)c(=O)c1/N=N/c1c(O)cc(S(=O)(=O)O)c2ccccc12`, the values for the Efficacy in experiment [1] and in experiment [3] were 39% and 100%, respectively. This molecule returned a half-maximal effective concentration (EC50) in experiment [2] of 100 nM. As to `O=S(=O)(O)c1ccc(/N=N/c2c(O)ccc3ccccc23)c2ccccc12`, the Efficacy in experiment [1] is less than 5%. The molecule `Cc1[nH]n(-c2ccc(OCc3ccccc3)cc2)c(=O)c1/N=N/c1c(O)cc(S(=O)(=O)O)c2ccccc12` registered an Efficacy in experiment [1] of 34%. Moreover, the response in experiment [2] was half-maximal at 200 nM (EC50).

Regarding `Cc1ccc(-n2[nH]c(C)c(/N=N/c3c(O)cc(C(=O)O)c4ccccc34)c2=O)cc1`, in experiment [1], the Efficacy is 47%. Moreover, a half-maximal effect in experiment [2] (EC50) was put at 2000 nM.

Molecule `Cc1[nH]n(-c2cccc(C(C)(C)C)c2)c(=O)c1/N=N/c1c(O)cc(S(=O)(=O)O)c2ccccc12` yielded an Efficacy in experiment [1] of 71%. For the same molecule, in experiment [2], the concentration giving a half-maximal response (EC50) came to 70 nM. Turning to `Cc1[nH]n(-c2cccc([N+](=O)[O-])c2)c(=O)c1/N=N/c1c(O)cc(S(=O)(=O)O)c2ccccc12`, the Efficacy in experiment [1] is 28%. This molecule had a half-maximal effective concentration (EC50) in experiment [2] of 300 nM.

For `Cc1ccc(-n2[nH]cc(/N=N/c3c(O)cc(S(=O)(=O)O)c4ccccc34)c2=O)cc1C`, in experiment [1], the Efficacy stood at 95%. For the same molecule, in experiment [2], a half-maximal effect (EC50) was put at 100 nM. For `CCOC(=O)c1[nH]n(-c2ccc(C(C)(C)C)cc2)c(=O)c1/N=N/c1c(O)cc(S(=O)(=O)O)c2ccccc12` the same measures were 56% and 2000 nM.

As to `Cc1[nH]n(-c2ccc(C(C)C)cc2)c(=O)c1/N=N/c1c(O)cc(S(=O)(=O)O)c2ccccc12`, the Efficacy in experiment [1] stood at 100%. The same molecule registered an EC50 in experiment [2] of 70 nM.

For the molecule `Cc1[nH]n(-c2ccc(Cl)cc2)c(=O)c1/N=N/c1c(O)cc(S(=O)(=O)O)c2ccccc12`, the Efficacy was found to be 47% in experiment [1] and 75% in experiment [3]. Further, the EC50 in experiment [2] is 2000 nM. For the molecule `O=C(O)c1cc2ccccc2c(/N=N/c2c(O)cc(S(=O)(=O)O)c3ccccc23)c1O`, the Efficacy in experiment [1] came to 48%. Besides, a half-maximal response in experiment [2] (EC50) required 10000 nM. In experiment [1], `O=C(Nc1c(O)cc(S(=O)(=O)O)c2ccccc12)c1c(O)ccc2ccccc12` returned an Efficacy of less than 5%. Consider `Cc1ccccc1-n1[nH]c(C)c(/N=N/c2c(O)cc(S(=O)(=O)O)c3ccccc23)c1=O`, for which the Efficacy in experiment [1] stood at 30%. This molecule also had a concentration for a half-maximal effect (EC50) in experiment [2] of 10000 nM. For the molecule `CC(C)(C)OC(=O)c1[nH]n(-c2ccc(C(C)(C)C)cc2)c(=O)c1/N=N/c1c(O)cc(S(=O)(=O)O)c2ccccc12`, the Efficacy in experiment [1] was 32%. The molecule also registered an EC50 in experiment [2] of 200 nM.

With `O=S(=O)(O)c1cc(O)c(/N=N/c2ccc(O)c3ccc(O)cc23)c2ccccc12`, in experiment [1], the Efficacy is less than 5%. In experiment [1], `Cc1[nH]n(-c2ccccc2)c(=O)c1/N=N/c1c(O)cc(S(=O)(=O)O)c2ccccc12` returned an Efficacy of 26%. The molecule further yielded a half-maximal effective concentration (EC50) in experiment [2] of 2000 nM. For `CC(C)(C)c1ccc(-n2[nH]c(N)c(/N=N/c3c(O)cc(S(=O)(=O)O)c4ccccc34)c2=O)cc1` the same measures were 87% and 5000 nM. In experiment [1], `O=S(=O)(O)c1cc(O)c(/N=N/c2c(O)c3ccccc3c3ccccc23)c2ccccc12` yielded an Efficacy of 61%. This molecule yielded an EC50 in experiment [2] of 200 nM. On to `Cc1[nH]n(Cc2ccccc2)c(=O)c1/N=N/c1c(O)cc(S(=O)(=O)O)c2ccccc12`, for which the Efficacy in experiment [1] came to 32%. Besides, the 50% effective concentration (EC50) in experiment [2] was more than 30000 nM.

As to `Cc1[nH]n(-c2ccc(O)cc2)c(=O)c1/N=N/c1c(O)cc(S(=O)(=O)O)c2ccccc12`, the Efficacy in experiment [1] was less than 5%. The molecule `Cc1[nH]n(-c2ccccc2Cl)c(=O)c1/N=N/c1c(O)cc(S(=O)(=O)O)c2ccccc12` registered an Efficacy in experiment [1] of 6%. In experiment [2], this molecule registered a half-maximal effective concentration (EC50) of more than 30000 nM. As to `Cc1[nH]n(C)c(=O)c1/N=N/c1c(O)cc(S(=O)(=O)O)c2ccccc12`, the Efficacy in experiment [1] was less than 5%. In turn, `Cc1[nH]n(C(C)(C)C)c(=O)c1/N=N/c1c(O)cc(S(=O)(=O)O)c2ccccc12` had an Efficacy in experiment [1] of less than 5%. `O=[N+]([O-])c1cc(O)c(/N=N/c2c(O)ccc3ccccc23)c2ccccc12` had an Efficacy in experiment [1] of less than 5%. Still for that read-out and setting: to `O=S(=O)(O)c1cc(O)c(/N=C/c2c(O)ccc3ccccc23)c2ccccc12` belongs less than 5%.

With `Cc1[nH]n(-c2ccc([N+](=O)[O-])cc2)c(=O)c1/N=N/c1c(O)cc(S(=O)(=O)O)c2ccccc12`, the Efficacy in experiment [1] was 63%. In experiment [2], this molecule registered an EC50 of 400 nM. `Cc1[nH]n(-c2ccccc2)c(=O)c1/N=N/c1c(O)cc(C(=O)O)c2ccccc12` yielded an Efficacy in experiment [1] of 21%. This molecule also yielded an EC50 in experiment [2] of 5000 nM. In turn, `Cc1ccc(-n2[nH]c(-c3ccccc3)c(/N=N/c3c(O)cc(S(=O)(=O)O)c4ccccc34)c2=O)cc1C` displayed an Efficacy in experiment [1] of 92%. Further, in experiment [2], the EC50 was 900 nM. The molecule `Cc1ccc(-n2[nH]c(C(C)(C)C)c(/N=N/c3c(O)cc(S(=O)(=O)O)c4ccccc34)c2=O)cc1C` yielded an Efficacy in experiment [1] of 72%. The half-maximal effective concentration (EC50) in experiment [2] came to 300 nM.

Consider `COc1cc(O)c2ccccc2c1/N=N/c1c(O)cc(S(=O)(=O)O)c2ccccc12`, for which, in experiment [1], the Efficacy is 19%. Moreover, in experiment [2], the half-maximal effective concentration (EC50) was found to be 3000 nM. Regarding `CCOc1nn(-c2ccc(C)c(C)c2)c(O)c1/N=N/c1c(O)cc(S(=O)(=O)O)c2ccccc12`, in experiment [1], the Efficacy is 80%. The molecule also displayed an EC50 in experiment [2] of 600 nM. Molecule `Cc1[nH]n(-c2ccc(S(C)(=O)=O)cc2)c(=O)c1/N=N/c1c(O)cc(S(=O)(=O)O)c2ccccc12` came in with an Efficacy in experiment [1] of 18%. Further, the EC50 in experiment [2] came out at 3000 nM. For the molecule `Cc1[nH]n(-c2ccccn2)c(=O)c1/N=N/c1c(O)cc(S(=O)(=O)O)c2ccccc12`, the Efficacy in experiment [1] is 24%. Further, in experiment [2], a half-maximal effect (EC50) was put at 7000 nM.

Take `Cc1[nH]n(CCO)c(=O)c1/N=N/c1c(O)cc(S(=O)(=O)O)c2ccccc12`: the Efficacy in experiment [1] is less than 5%.

On to `Oc1ccc2ccccc2c1/N=N/c1c(O)ccc2ccccc12`, for which the Efficacy in experiment [1] was less than 5%. Molecule `CCNS(=O)(=O)c1cccc(-n2[nH]c(C)c(/N=N/c3c(O)cc(S(=O)(=O)O)c4ccccc34)c2=O)c1` gave an Efficacy in experiment [1] of 25%. Besides, the EC50 in experiment [2] came out at 10000 nM. In experiment [1], `Cc1ccc(-n2[nH]c(C)c(/N=N/c3c(O)cc(C(=O)O)c4ccccc34)c2=O)cc1C` displayed an Efficacy of 24%. Moreover, the EC50 in experiment [2] came to 1000 nM. With `O=S(=O)(O)c1cc(O)c(/N=N/c2c(O)c(O)cc3ccccc23)c2ccccc12`, the Efficacy in experiment [1] turned out to be 26%. The molecule also returned a 50% effective concentration (EC50) in experiment [2] of 2000 nM.

`Cc1[nH]n(-c2ccc(S(=O)(=O)O)cc2)c(=O)c1/N=N/c1c(O)cc(S(=O)(=O)O)c2ccccc12` gave an Efficacy in experiment [1] of less than 5%.

As to `Cc1[nH]n(-c2cc(Cl)c(S(=O)(=O)O)cc2Cl)c(=O)c1/N=N/c1c(O)cc(S(=O)(=O)O)c2ccccc12`, the Efficacy in experiment [1] is less than 5%.

On to `Cc1ccc(O)c(/N=N/c2c(O)cc(S(=O)(=O)O)c3ccccc23)c1`, for which the Efficacy in experiment [1] is 28%. Further, the concentration for a half-maximal effect (EC50) in experiment [2] amounted to 3000 nM.

`COc1ccc2ccc(O)c(/N=N/c3c(O)cc(S(=O)(=O)O)c4ccccc34)c2c1` yielded an Efficacy in experiment [1] of 85%. This molecule also came in with an EC50 in experiment [2] of 300 nM. The molecule `O=C(O)c1cccc2c(/N=N/c3c(O)cc(S(=O)(=O)O)c4ccccc34)c(O)ccc12` registered an Efficacy in experiment [1] of less than 5%. Same read-out and setting: in the case of `Cc1[nH]n(-c2cc(S(=O)(=O)O)ccc2Cl)c(=O)c1/N=N/c1c(O)cc(S(=O)(=O)O)c2ccccc12` it was less than 5%.

In experiment [1], `O=S(=O)(O)c1cc(O)c(NCc2c(O)ccc3ccccc23)c2ccccc12` had an Efficacy of less than 5%. In turn, `O=S(=O)(O)c1cc(O)c(/N=N/c2c(O)ccc3ccc(O)cc23)c2ccccc12` had an Efficacy in experiment [1] of 31%. Also, the EC50 in experiment [2] is 2000 nM.
